System: Mus musculus
Assay: Tested for its effect on spermatogenic index 3 days after single oral dose (10 mg/kg)
Format: functional
Summary of the method: (§1)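 Male CD-1 (ICR) mice, 7 weeks old on arrival, 5 per dose, single gavage of 10 mL/kg on day 0. Vehicle was 0.15 M acetate buffer pH 5, ethanol/Tween-20/water 3:7:90, or 1% Tween-20. Mice were killed with CO2 at 72 h and testes weighed and scored for spermatogenic index (0–6 scale). Results are % reduction versus the vehicle control. Dunnett's one-tailed t-test.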

SMILES | Reduction
CCc1ccc2c(c1)[C@@H](c1ccc(C)cc1)[C@@H]1CCN(CC)C[C@H]21.Cl | 7%
CCN1CC[C@H]2[C@H](c3ccc(C(=O)O)cc3)c3cc(C)ccc3[C@H]2C1.Cl (stereo in doubt; (d)-10k) | 40%

System: Mus musculus
Assay: Tested for its effect on testes weight 3 days after single oral dose (10 mg/kg)
Format: functional, Testis
Summary of the method: (§2)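 CD-1 outbred Swiss albino male mice, 5 per dose, single gavage on day 0 at 10 mL/kg. Vehicle was 0.15 M acetate buffer pH 5, ethanol/Tween-20/water (3:7:90), or 1% Tween-20 in water. CO2 euthanasia 72 h later. Testes weighed and histologically scored (spermatogenic index 0–6). Values are % reduction versus the assay's vehicle control. Positive control was 30 mg/kg of the parent compound. Significance by Dunnett's one-tailed t-test, p < 0.05.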

SMILES | Reduction
CCc1ccc2c(c1)[C@@H](c1ccc(C)cc1)[C@@H]1CCN(CC)C[C@H]21.Cl | 2%
CCN1CC[C@H]2[C@H](c3ccc(C)cc3)c3ccccc3[C@H]2C1.Cl | 5%
Cc1ccc([C@@H]2c3cc(C)ccc3[C@H]3CN(C(C)C)CC[C@@H]23)cc1.Cl | 7%
CCN1CC[C@H]2[C@H](c3ccc(C(=O)O)cc3)c3cc(C)ccc3[C@H]2C1.Cl (stereo in doubt; (d)-10k) | 26%

System: Mus musculus
Assay: Tested for its effect on spermatogenic index 3 days after single oral dose (10 mg/kg),
Format: functional
Summary of the method: as §2

SMILES | Reduction
CCN1CC[C@H]2[C@H](c3ccc(C)cc3)c3ccccc3[C@H]2C1.Cl | 0%
Cc1ccc([C@@H]2c3cc(C)ccc3[C@H]3CN(C(C)C)CC[C@@H]23)cc1.Cl | 10%

System: Mus musculus
Assay: Tested for its effect on testes weight 3 days after single oral dose (90 mg/kg)
Format: functional, Testis
Summary of the method: as §2

SMILES | Reduction
CCN1CC[C@H]2[C@H](c3ccccc3C)c3cc(C)ccc3[C@H]2C1.Cl | 3%
CCN1CC[C@H]2[C@H](c3ccc(F)cc3)c3cc(C)ccc3[C@H]2C1.Cl | 5%
CCN1CCC(=C(c2ccc(C)cc2)c2cccc(C)c2)CC1.Cl | -5%
CCN1CC[C@H]2[C@H](c3ccc(C)cc3)c3ccccc3[C@H]2C1.Cl | 20%
Cc1ccc([C@@H]2c3cc(C)ccc3[C@H]3CN(C(C)C)CC[C@@H]23)cc1.Cl | 23%
CCN1CC[C@H]2[C@H](c3ccc(C(=O)O)cc3)c3cc(C)ccc3[C@H]2C1.Cl (stereo in doubt; (d)-10k) | 27%

System: Mus musculus
Assay: Tested for its effect on testes weight 3 days after single oral dose (3 mg/kg)
Format: functional, Testis
Summary of the method: as §1

SMILES | Reduction
CCc1ccc2c(c1)[C@@H](c1ccc(C)cc1)[C@@H]1CCN(CC)C[C@H]21.Cl | 3%
CCN1CC[C@H]2[C@H](c3ccc(C(=O)O)cc3)c3cc(C)ccc3[C@H]2C1.Cl (stereo in doubt; (d)-10k) | -5%

System: Mus musculus
Assay: Tested for its effect on spermatogenic index 3 days after single oral dose (30 mg/kg)
Format: functional
Summary of the method: as §2

SMILES | Reduction
CCc1ccc2c(c1)[C@@H](c1ccc(C)cc1)[C@@H]1CCN(CC)C[C@H]21.Cl | 33%
CCN1CC[C@H]2[C@H](c3ccc(C)cc3)c3ccccc3[C@H]2C1.Cl | 20%
Cc1ccc([C@@H]2c3cc(C)ccc3[C@H]3CN(C(C)C)CC[C@@H]23)cc1.Cl | 28%
CCN1CC[C@H]2[C@H](c3ccc(C(=O)O)cc3)c3cc(C)ccc3[C@H]2C1.Cl (stereo in doubt; (d)-10k) | 67%

System: Mus musculus
Assay: Tested for its effect on spermatogenic index 3 days after single oral dose (3 mg/kg)
Format: functional
Summary of the method: as §1

SMILES | Reduction
CCN1CC[C@H]2[C@H](c3ccc(C(=O)O)cc3)c3cc(C)ccc3[C@H]2C1.Cl (stereo in doubt; (d)-10k) | 21%

System: Mus musculus
Assay: Tested for its effect on spermatogenic index 3 days after single oral dose (90 mg/kg)
Format: functional
Summary of the method: as §2

SMILES | Reduction
CCN1CC[C@H]2[C@H](c3ccc(C)cc3)c3ccccc3[C@H]2C1.Cl | 35%
Cc1ccc([C@@H]2c3cc(C)ccc3[C@H]3CN(C(C)C)CC[C@@H]23)cc1.Cl | 45%
CCN1CC[C@H]2[C@H](c3ccc(C(=O)O)cc3)c3cc(C)ccc3[C@H]2C1.Cl (stereo in doubt; (d)-10k) | 70%

System: Mus musculus
Assay: Tested for its effect on spermatogenic index 3 days after single oral dose (3 mg/kg),
Format: functional
Summary of the method: as §1

SMILES | Reduction
CCc1ccc2c(c1)[C@@H](c1ccc(C)cc1)[C@@H]1CCN(CC)C[C@H]21.Cl | -2%

System: Mus musculus
Assay: Tested for its effect on testes weight 3 days after single oral dose (30 mg/kg)
Format: functional, Testis
Summary of the method: as §2

SMILES | Reduction
CCc1ccc2c(c1)[C@@H](c1ccc(C)cc1)[C@@H]1CCN(CC)C[C@H]21.Cl | 26%
CCN1CC[C@H]2[C@H](c3ccc(C)cc3)c3ccccc3[C@H]2C1.Cl | 3%
Cc1ccc([C@@H]2c3cc(C)ccc3[C@H]3CN(C(C)C)CC[C@@H]23)cc1.Cl | 15%
CCN1CC[C@H]2[C@H](c3ccc(C(=O)O)cc3)c3cc(C)ccc3[C@H]2C1.Cl (stereo in doubt; (d)-10k) | 16%

System: Mus musculus
Assay: Tested for its effect on spermatogenic index 3 days after single oral dose (90 mg/kg),
Format: functional
Summary of the method: as §2

SMILES | Reduction
CCN1CC[C@H]2[C@H](c3ccccc3C)c3cc(C)ccc3[C@H]2C1.Cl | -9%
CCN1CC[C@H]2[C@H](c3ccc(F)cc3)c3cc(C)ccc3[C@H]2C1.Cl | -5%
CCN1CCC(=C(c2ccc(C)cc2)c2cccc(C)c2)CC1.Cl | 0%

Reference: ChEMBL document CHEMBL1128250, “Structure-activity studies of 2,3,4,4a,5,9b-hexahydroindeno[1,2-c]pyridines as antispermatogenic agents for male contraception” (1995)
